Assay [1] concerns Candida albicans. Put plainly: Antifungal activity against Candida albicans ATCC 90028 at 16 ug/ml after 18 hrs relative to control. The class given is functional. The gist of the method:
(§1)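 Planktonic broth microdilution per M27-A3 in MOPS-buffered RPMI 1640 (pH 7.0), final inoculum 1.8×10^3 cells/mL, compounds 0.0313–16 µg/mL from 1600 µg/mL stocks in ethanol or DMSO. Incubated at 35°C without agitation; OD405 read at 18 and 48 h. % inhibition was derived from test, sterility (no inoculum) and solvent growth-control wells. Amphotericin B at 0.5 µg/mL served as the 100% control.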

The subject of assay [2] is Candida albicans. Nature of the assay: Antifungal activity against Candida albicans ATCC 90028 at 2 ug/ml after 18 hrs relative to control. It is filed as functional. The gist of the method: as §1
Assay [3] deals with Candida albicans. Put plainly: Antifungal activity against Candida albicans ATCC 90028 at 0.125 ug/ml after 18 hrs relative to control. The class given is functional. The essentials:
as §1

Assay [4] concerns Candida albicans. Nature of the assay: Synergistic antifungal activity against Candida albicans ATCC 90028 at 80 ug/ml after 48 hrs in presence of 2.5 ug/ml fluconazol by checkerboard assay relative to control. It is filed as functional. The gist of the method:
(§2)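 Checkerboard microdilution (M27-A3) on C. albicans ATCC 90028 in RPMI 1640: fluconazole (80-1.25 µg/mL) crossed with tetrazole (80-1.25 µg/mL final), incubated at 35°C for 48 h. Growth by OD405 at 18 and 48 h, endpoint taken as 100% inhibition. FIC index = sum of the two agents' FICs; <1 synergism, >1 antagonism.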

Assay [5] has as its system Candida albicans. Nature of the assay: Synergistic antifungal activity against Candida albicans ATCC 90028 at 40 ug/ml after 48 hrs in presence of 10 ug/ml fluconazol by checkerboard assay relative to control. It is filed as functional. The gist of the method:
(§3)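 Checkerboard in C. albicans ATCC 90028, inoculum prepared per CLSI M27-A3 in RPMI. Fluconazole serially diluted 80-1.25 µg/mL across the plate against the partner compound at 80-1.25 µg/mL final. Incubated 48 h at 35°C. Metabolic activity read by XTT reduction at 475 nm (660 nm reference), given as % of the untreated growth control.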

Assay [6] deals with Candida albicans. Put plainly: Synergistic antifungal activity against Candida albicans ATCC 90028 at 40 ug/ml after 48 hrs in presence of 1.25 ug/ml fluconazol by checkerboard assay relative to control. The class given is functional. The gist of the method:
as §3

Assay [7] has as its system Candida albicans. Nature of the assay: Synergistic antifungal activity against Candida albicans ATCC 90028 at 20 ug/ml after 48 hrs in presence of 20 ug/ml fluconazol by checkerboard assay relative to control. It is filed as functional. Particulars: ATCC 90028, 48 h, read-out: GI. The essentials: as §3
The test system of assay [8] is Candida albicans. Nature of the assay: Synergistic antifungal activity against Candida albicans ATCC 90028 at 20 ug/ml after 48 hrs in presence of 5 ug/ml fluconazol by checkerboard assay relative to control. The class given is functional. The essentials: as §3
Assay [9] has as its system Candida albicans. Nature of the assay: Synergistic antifungal activity against Candida albicans ATCC 90028 at 10 ug/ml after 48 hrs in presence of 80 ug/ml fluconazol by checkerboard assay relative to control. It is filed as functional. The gist of the method: as §3
In assay [10] the test system is Candida albicans. Put plainly: Synergistic antifungal activity against Candida albicans ATCC 90028 at 10 ug/ml after 48 hrs in presence of 20 ug/ml fluconazol by checkerboard assay relative to control. The class given is functional. The gist of the method: (§4)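 Checkerboard per M27-A3 against ATCC 90028: fluconazole at 80–1.25 µg/mL horizontally and partner compound at 80–1.25 µg/mL vertically, 100 µL yeast inoculum per well, 35°C for 48 h. After 48 h, metabolic activity was measured by XTT reduction at 475 nm (660 nm reference) relative to untreated growth control. FIC index is the sum of the FICs; <1 was defined as synergism and >1 as antagonism.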

Assay [11] concerns Candida albicans. Put plainly: Synergistic antifungal activity against Candida albicans ATCC 90028 at 10 ug/ml after 48 hrs in presence of 5 ug/ml fluconazol by checkerboard assay relative to control. It is filed as functional. The essentials: as §4
Assay [12] relates to Candida albicans. Put plainly: Synergistic antifungal activity against Candida albicans ATCC 90028 at 5 ug/ml after 48 hrs in presence of 2.5 ug/ml fluconazol by checkerboard assay relative to control. The class given is functional. The gist of the method:
as §2

For assay [13], the system named is Candida albicans. Nature of the assay: Synergistic antifungal activity against Candida albicans ATCC 90028 at 2.5 ug/ml after 48 hrs in presence of 1.25 ug/ml fluconazol by checkerboard assay relative to control. It is filed as functional. The essentials: as §2
Assay [14] has as its system Candida albicans. Nature of the assay: Antifungal activity against Candida albicans ATCC 90028 assessed as inhibition of metabolic activity at 5 ug/ml after 48 hrs in presence of 20 ug/ml fluconazol by XTT assay relative to control. The class given is functional. The note with it: values are per cent of control. The gist of the method: (§5)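 Checkerboard against strain ATCC 90028, inoculum per M27-A3: fluconazole 80-1.25 µg/mL on one axis, tetrazole 80-1.25 µg/mL on the other. Plates at 35°C for 48 h, then XTT metabolic reduction read at 475 nm (660 nm reference). Activity is the drop in mean absorbance against untreated growth control. FICs and their summed FIC index are taken at 50% reduction in metabolic activity.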

For assay [15], the system named is Candida albicans. Nature of the assay: Antifungal activity against Candida albicans ATCC 90028 assessed as inhibition of metabolic activity at 5 ug/ml after 48 hrs in presence of 10 ug/ml fluconazol by XTT assay relative to control. It is filed as functional. The note with it: values are per cent of control. The essentials: as §5
On the technique in general: Tetrazolium dyes change colour on reduction, which living cells bring about.

The test system of assay [16] is Candida albicans. Nature of the assay: Antifungal activity against Candida albicans ATCC 90028 assessed as inhibition of metabolic activity at 5 ug/ml after 48 hrs in presence of 2.5 ug/ml fluconazol by XTT assay relative to control. The class given is functional. The note with it: values are per cent of control. The essentials:
(§6)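 C. albicans ATCC 90028 in checkerboard: fluconazole serial dilutions (80-1.25 µg/mL) crossed with tetrazole (80-1.25 µg/mL final), M27-A3 inoculum in RPMI 1640, 35°C for 48 h. Metabolic activity measured by XTT reduction, read at 475 nm (660 nm reference). Activity expressed relative to untreated growth control absorbance.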

Assay [17] deals with Candida albicans. Put plainly: Antifungal activity against Candida albicans ATCC 90028 assessed as inhibition of metabolic activity at 2.5 ug/ml after 48 hrs in presence of 80 ug/ml fluconazol by XTT assay relative to control. It is filed as functional. Particulars: values are per cent of control. The gist of the method: as §6
The test system of assay [18] is Candida albicans. Put plainly: Antifungal activity against Candida albicans ATCC 90028 assessed as inhibition of metabolic activity at 1.25 ug/ml after 48 hrs in presence of 20 ug/ml fluconazol by XTT assay relative to control. The class given is functional. Particulars: values are per cent of control. The gist of the method:
as §5

The subject of assay [19] is Candida albicans. Put plainly: Antifungal activity against Candida albicans ATCC 90028 after 48 hrs assessed as fluconazol MIC by XTT assay. The class given is functional. Particulars: ATCC 90028, 48 h. The gist of the method: as §5
The test system of assay [20] is Candida albicans. Put plainly: Antifungal activity against Candida albicans ATCC 90028 assessed as metabolic activity at 80 ug/ml after 48 hrs in presence of 5 ug/ml fluconazol by XTT assay relative to control.
Assay [21] deals with Candida albicans. Nature of the assay: Antifungal activity against Candida albicans ATCC 90028 assessed as metabolic activity at 80 ug/ml after 48 hrs in presence of 20 ug/ml fluconazol by XTT assay relative to control.

Each structure is given as a SMILES string.

Usually residual activity stands for the signal under treatment as a percentage of the control signal. The MIC is the smallest concentration in the dilution series that meets the test's criterion for growth inhibition.

Take `Cc1ccc(-c2nnn(CCCN3CCOCC3)n2)cc1`: the Activity is 99.87% in the assay with Candida albicans [1], 95.72% with Candida albicans [2] and 99.57% in the assay on Candida albicans [3]. For the same molecule, the “growth inhibition (GI)” value in the assay on Candida albicans [4] was 99.54%; in the assay on Candida albicans [5] it was 99.69%; in the assay on Candida albicans [6] it was 99.57%; in the assay with Candida albicans [8] it was 98.27%; in the assay with Candida albicans [9], 99.21%; in the assay with Candida albicans [10], 98.99%. In addition, the “growth inhibition (GI)” value in the assay on Candida albicans [11] is recorded as 98.12%; in the assay with Candida albicans [12], 98.9%; in the assay on Candida albicans [13], 98.95%. Also, in the assay on Candida albicans [7], the inhibition of growth at 20 µg/mL was determined as 99.1%. Further, the residual activity is recorded as 93.31% with Candida albicans [14]; 81.48% in the assay with Candida albicans [15]; 100% with Candida albicans [16]; 84.01% with Candida albicans [17]; 100% in the assay with Candida albicans [18]. In addition, in the assay with Candida albicans [19], the MIC is 10 µg/mL. Further, the Metabolic activity in the assay with Candida albicans [20] is 100%; in the assay with Candida albicans [21] it was 50.83%.
Take `ClCCCn1nnnc1-c1ccccc1Cl`: the Activity was determined as 99.62% in the assay with Candida albicans [1], 97.4% in the assay on Candida albicans [2] and 100% in the assay with Candida albicans [3]. Besides, the “growth inhibition (GI)” value is on record as 99.67% with Candida albicans [4]; 99.59% in the assay on Candida albicans [5]; 99.93% in the assay with Candida albicans [6]; 99.02% in the assay with Candida albicans [8]; 99.43% with Candida albicans [9]; 99.61% with Candida albicans [10]. The “growth inhibition (GI)” value is listed as 98.9% with Candida albicans [11], 99.14% with Candida albicans [12] and 100% with Candida albicans [13]. The inhibition of growth at 20 µg/mL in the assay with Candida albicans [7] is 99.7%. Moreover, the residual activity was 73.79% in the assay on Candida albicans [14]; 66.6% in the assay with Candida albicans [15]; 68.03% in the assay with Candida albicans [16]; 80.42% in the assay with Candida albicans [17]; 60.65% in the assay on Candida albicans [18]. Moreover, the MIC in the assay on Candida albicans [19] stood at 1.25 µg/mL. The Metabolic activity in the assay on Candida albicans [20] is reported as 100%; in the assay on Candida albicans [21] it was 70.42%.
Take `CCOC(=O)CCn1nnc(-c2ccccc2)n1`: the values for the Activity with Candida albicans [1], in the assay with Candida albicans [2] and in the assay on Candida albicans [3] were 99.95%, 99.35% and 99.13%, respectively. For the same molecule, the “growth inhibition (GI)” value in the assay on Candida albicans [4] was determined as 99.77%; in the assay with Candida albicans [5], 99.53%; with Candida albicans [6], 99.56%; with Candida albicans [8], 98.72%; in the assay with Candida albicans [9], 99.49%; in the assay with Candida albicans [10] it was 99.46%. Further, the “growth inhibition (GI)” value in the assay on Candida albicans [11] was found to be 98.97%; with Candida albicans [12] it was 99.77%; with Candida albicans [13], 99.79%. Moreover, the inhibition of growth at 20 µg/mL with Candida albicans [7] was determined as 99.5%. The residual activity with Candida albicans [14] came to 67.66%; in the assay with Candida albicans [15], 69.35%; in the assay on Candida albicans [16], 80.73%; in the assay with Candida albicans [17], 72.63%; in the assay on Candida albicans [18], 62.2%. For the same molecule, the MIC with Candida albicans [19] worked out at 1.25 µg/mL. In addition, the Metabolic activity in the assay on Candida albicans [20] turned out to be 100%; in the assay on Candida albicans [21] it was 73.11%.

(Values after ChEMBL document CHEMBL4145471, “New 1,5 and 2,5-disubstituted tetrazoles-dependent activity towards surface barrier of Candida albicans” (Eur J Med Chem, 2018).)
